The source of these data is ChEMBL document CHEMBL1138889, “Development of N-2,4-pyrimidine-N-phenyl-N'-phenyl ureas as inhibitors of tumor necrosis factor alpha (TNF-alpha) synthesis. Part 1” (Bioorg Med Chem Lett, 2006).

SMILES strings stand for the structures. Bounds are passed on as bounds.

The target in one assay is T1, Mitogen-activated protein kinase 14 (Homo sapiens, UniProt Q16539). Briefly: Inhibition of LPS-stimulated TNFalpha production in human THP1 cells. Type of assay: functional, cell-based, THP-1.
T1 sequence (Q16539 whole entry): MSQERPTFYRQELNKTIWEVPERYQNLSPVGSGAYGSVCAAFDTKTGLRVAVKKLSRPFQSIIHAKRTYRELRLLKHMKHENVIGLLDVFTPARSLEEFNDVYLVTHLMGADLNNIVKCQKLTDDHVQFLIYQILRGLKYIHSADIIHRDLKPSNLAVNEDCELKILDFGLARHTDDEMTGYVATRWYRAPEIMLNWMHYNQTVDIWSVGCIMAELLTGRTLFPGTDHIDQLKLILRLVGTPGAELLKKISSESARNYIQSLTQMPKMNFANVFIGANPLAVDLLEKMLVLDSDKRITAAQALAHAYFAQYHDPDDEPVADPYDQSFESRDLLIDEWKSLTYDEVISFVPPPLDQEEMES
Details: not given
The method in brief:
(§1)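 THP-1 human monocytic cells, in duplicate cultures, were preincubated with or without inhibitor for 15 min. TNF-α release was then stimulated with LPS at 1 µg/ml final. Secreted TNF-α was quantified by ELISA 4 h after stimulation. Cell viability after the 4 h incubation was assessed by MTS assay.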
For `C[C@H](Nc1nccc(N(C(=O)Nc2ccccc2Cl)c2ccc(F)cc2)n1)c1ccccc1` (stereo in doubt; 5h), the IC50 (in general, the midpoint of a concentration-inhibition curve) came to 843 nM.
Take `CCOC(=O)N1CCC(Nc2nccc(N(C(=O)Nc3ccccc3Cl)c3ccc(F)cc3)n2)CC1`: the midpoint of inhibition, the IC50, lay at 3610 nM.
With `C[C@H](Nc1nccc(N(C(=O)Nc2ccccc2Cl)c2ccc(F)cc2)n1)C(C)(C)O`, the IC50 worked out at 122 nM.
Molecule `O=C(Nc1ccccc1Cl)N(c1ccc(F)cc1)c1ccnc(N2CCOCC2)n1` gave an IC50 of more than 5000 nM.
The molecule `COC[C@H](C)Nc1nccc(N(C(=O)Nc2ccccc2Cl)c2ccc(F)cc2)n1` returned an IC50 of 3100 nM. In other words, the single-digit micromolar range.
Still for that read-out and setting: as for `COC[C@H](C)Nc1nccc(N(C(=O)Nc2ccccc2C)c2ccccc2)n1`, the figure is 1000 nM.
`O=C(Nc1ccccc1Cl)N(c1ccc(F)cc1)c1ccnc(NC2CCOCC2)n1` returned an IC50 of 539 nM.
`COc1ccc(N(C(=O)Nc2ccccc2C)c2ccnc(N[C@@H](C)C(C)(C)O)n2)cc1` had an IC50 of 135 nM.
In turn, `COCC(C)Nc1nccc(N(N)C(=O)Nc2ccccc2Cl)n1` (single isomer, unassigned) gave an IC50 of more than 5000 nM.
Same read-out and setting: as for `COC[C@H](C)Nc1nccc(N(C(=O)Nc2ccccc2F)c2ccc(F)cc2)n1`, the figure is 2880 nM.
The molecule `Cc1ccccc1NC(=O)N(c1ccc(N(C)C)cc1)c1ccnc(N[C@@H](C)c2ccccc2)n1` gave an IC50 of more than 5000 nM.
The molecule `Cc1ccccc1NC(=O)N(c1ccc(F)cc1)c1ccnc(N[C@@H](C)C(C)(C)O)n1` had an IC50 of 176 nM.
`CCCS(=O)(=O)N1CCC(Nc2nccc(N(C(=O)Nc3ccccc3Cl)c3ccc(F)cc3)n2)CC1` had an IC50 of 1420 nM. Compared with the last molecule, the IC50 is about 8.1-fold higher.
`COc1ccc(N(C(=O)Nc2ccccc2Cl)c2ccnc(N[C@@H](C)C(C)(C)O)n2)cc1` gave an IC50 of 92 nM.
As to `C[C@H](Nc1nccc(N(C(=O)Nc2ccccc2Cl)c2cccc(F)c2)n1)c1ccccc1`, it took 6160 nM to reach half-maximal inhibition (IC50).
Consider `COC[C@H](C)Nc1nccc(N(C(=O)Nc2ccccc2Cl)c2ccc(N(C)C)cc2)n1`, for which the IC50 is more than 5000 nM.
Molecule `COC[C@H](C)Nc1nccc(N(C(=O)Nc2ccccc2C)c2ccc(F)cc2)n1` displayed an IC50 of 3650 nM. This lies in the single-digit micromolar range.
In turn, `C[C@H](Nc1nccc(N(C(=O)Nc2ccccc2Cl)c2ccccc2)n1)C(C)(C)O` yielded a half-inhibitory concentration (IC50) of 718 nM.
On the same count and under the same terms, as for `COC[C@H](C)Nc1nccc(N(C)C(=O)Nc2ccccc2C)n1`, the figure is more than 5000 nM; as for `COC[C@H](C)Nc1nccc(N(C(=O)Nc2ccc(C(F)(F)F)cc2)c2ccc(F)cc2)n1`, more than 5000 nM.
Turning to `CN1CCN(c2nccc(N(C(=O)Nc3ccccc3Cl)c3ccc(F)cc3)n2)CC1`, the IC50 was more than 5000 nM.
`C[C@H](Nc1nccc(N(C(=O)Nc2ccccc2Cl)c2ccc(F)cc2)n1)c1ccccc1` (stereo in doubt; 5i) registered an IC50 of more than 5000 nM.

A further assay concerns the target T1, Mitogen-activated protein kinase 14. The assay can be described thus: Inhibition of LPS-stimulated TNFalpha production in human THP1 cells at 1 uM. Type of assay: functional, cell-based. As to conditions: THP-1. In a few lines:
as §1
Regarding `C[C@H](Nc1nccc(N(C(=O)Nc2c(Cl)cccc2Cl)c2ccc(F)cc2)n1)C(C)(C)O`, the inhibition (commonly the drop in the measured response relative to a control, in per cent) stood at 63%.
